IC50 and inhibition data for 23 molecules are collected here from ChEMBL document CHEMBL3596197, “Synthesis, topoisomerase I and II inhibitory activity, cytotoxicity, and structure-activity relationship study of 2-phenyl- or hydroxylated 2-phenyl-4-aryl-5H-indeno[1,2-b]pyridines” (Bioorg Med Chem, 2015).

Counter-ions that a name gives are not always drawn.

The term IC50 denotes the concentration at which inhibition is half-maximal. A lower IC50 goes with greater potency in that assay. By inhibition is commonly meant the change of the read-out against control, counted positive when it falls.

One assay relates to T47D. The assay can be described thus: Cytotoxicity against human T47D cells incubated from day 2 to day 4 by CCK8 assay. It is filed as functional, cell-based. The gist of the method: (§1)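 Cells seeded at 2~4 × 10^4 per well and grown overnight in medium with 10% FBS at 37 °C, 5% CO2. Day 2: FBS starvation 4 h, then medium with graded compound concentrations. Day 4: CCK-8 added for 4 h more, absorbance read at 450 nm. IC50 from four-parameter logistic fit. Mean ± S.D. of three experiments run in triplicate.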
Background: Tetrazolium assays rely on reduction of a dye to a coloured formazan, in cell work by metabolically active cells.

Assay [1] has as its target T1, DNA topoisomerase 1 (Homo sapiens) (UniProt P11387).
T1 sequence (whole entry): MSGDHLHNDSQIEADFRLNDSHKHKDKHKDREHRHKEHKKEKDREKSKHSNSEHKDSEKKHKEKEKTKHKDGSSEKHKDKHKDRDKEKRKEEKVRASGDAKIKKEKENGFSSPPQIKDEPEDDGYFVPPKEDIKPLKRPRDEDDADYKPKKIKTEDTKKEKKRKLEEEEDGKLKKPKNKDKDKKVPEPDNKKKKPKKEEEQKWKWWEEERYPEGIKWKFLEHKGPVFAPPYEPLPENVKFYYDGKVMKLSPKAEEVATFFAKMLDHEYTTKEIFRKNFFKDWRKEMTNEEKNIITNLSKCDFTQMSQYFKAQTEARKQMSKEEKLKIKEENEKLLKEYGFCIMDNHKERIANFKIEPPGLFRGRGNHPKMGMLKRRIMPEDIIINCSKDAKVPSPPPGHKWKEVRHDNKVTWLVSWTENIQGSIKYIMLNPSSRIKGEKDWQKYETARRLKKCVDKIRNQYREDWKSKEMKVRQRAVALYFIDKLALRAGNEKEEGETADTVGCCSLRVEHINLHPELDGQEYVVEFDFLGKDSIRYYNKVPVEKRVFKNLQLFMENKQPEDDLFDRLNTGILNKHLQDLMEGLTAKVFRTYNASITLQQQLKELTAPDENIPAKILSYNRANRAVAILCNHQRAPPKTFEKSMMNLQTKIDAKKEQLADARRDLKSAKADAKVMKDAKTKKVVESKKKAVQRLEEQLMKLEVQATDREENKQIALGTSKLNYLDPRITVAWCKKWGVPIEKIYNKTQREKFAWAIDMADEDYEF
The assay can be described thus: Inhibition of human recombinant DNA topoisomerse 1 using pBR322 as substrate assessed as inhibition of conversion of supercoiled pBR322 to relaxed form at 100 uM after 30 mins by ethidium bromide staining-based electrophoresis analysis. The gist of the method: (§2)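 Relaxation of supercoiled pBR322 (100 ng) by 1 unit recombinant human topo I. Run at 37 °C for 30 min in 10 mM Tris-HCl pH 7.9, 150 mM NaCl, 0.1% BSA, 1 mM spermidine, 5% glycerol. Compounds from 20 mM DMSO stocks. Stopped with sarcosyl, then 1% agarose gel at 15 V for 7 h in TAE. Ethidium bromide stain, UV imaging, bands quantitated.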

The target in assay [2] is T1, DNA topoisomerase 1 (Homo sapiens). The assay can be described thus: Inhibition of human recombinant DNA topoisomerse 1 using pBR322 as substrate assessed as inhibition of conversion of supercoiled pBR322 to relaxed form at 20 uM after 30 mins by ethidium bromide staining-based electrophoresis analysis. In a few lines: as §2
Assay [3] addresses DNA topoisomerase 2-alpha (Homo sapiens) (UniProt P11388). The assay can be described thus: Inhibition of human recombinant DNA topoisomerse 2 alpha using pBR322 as substrate assessed as inhibition of conversion of supercoiled pBR322 to relaxed form at 100 uM after 30 mins by ethidium bromide staining-based electrophoresis analysis. In a few lines:
(§3)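 Supercoiled pBR322 (200 ng) with 1 unit human topo IIα, 30 min at 30 °C. Buffer: 10 mM Tris-HCl pH 7.9, 50 mM NaCl, 5 mM MgCl2, 1 mM EDTA, 1 mM ATP, 15 μg/mL BSA. Stopped with EDTA. 1% agarose gel at 25 V for 4 h in TAE, ethidium bromide stain, supercoiled DNA quantitated under UV.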

For assay [4] the target is unchanged. The assay can be described thus: Inhibition of human recombinant DNA topoisomerse 2 alpha using pBR322 as substrate assessed as inhibition of conversion of supercoiled pBR322 to relaxed form at 20 uM after 30 mins by ethidium bromide staining-based electrophoresis analysis. The gist of the method: as §3
Another assay relates to HCT-15. The assay can be described thus: Cytotoxicity against human HCT15 cells incubated from day 2 to day 4 by CCK8 assay. It is filed as functional, cell-based. The gist of the method: as §1
The test system of the next assay is DU-145. The assay can be described thus: Cytotoxicity against human DU145 cells incubated from day 2 to day 4 by CCK8 assay. The format is functional, cell-based. In a few lines: as §1
Another assay deals with HeLa. The assay can be described thus: Cytotoxicity against human HeLa cells incubated from day 2 to day 4 by CCK8 assay. The format is functional, cell-based. In a few lines:
as §1

Sequence of DNA topoisomerase 2-alpha (Homo sapiens) (P11388 whole entry): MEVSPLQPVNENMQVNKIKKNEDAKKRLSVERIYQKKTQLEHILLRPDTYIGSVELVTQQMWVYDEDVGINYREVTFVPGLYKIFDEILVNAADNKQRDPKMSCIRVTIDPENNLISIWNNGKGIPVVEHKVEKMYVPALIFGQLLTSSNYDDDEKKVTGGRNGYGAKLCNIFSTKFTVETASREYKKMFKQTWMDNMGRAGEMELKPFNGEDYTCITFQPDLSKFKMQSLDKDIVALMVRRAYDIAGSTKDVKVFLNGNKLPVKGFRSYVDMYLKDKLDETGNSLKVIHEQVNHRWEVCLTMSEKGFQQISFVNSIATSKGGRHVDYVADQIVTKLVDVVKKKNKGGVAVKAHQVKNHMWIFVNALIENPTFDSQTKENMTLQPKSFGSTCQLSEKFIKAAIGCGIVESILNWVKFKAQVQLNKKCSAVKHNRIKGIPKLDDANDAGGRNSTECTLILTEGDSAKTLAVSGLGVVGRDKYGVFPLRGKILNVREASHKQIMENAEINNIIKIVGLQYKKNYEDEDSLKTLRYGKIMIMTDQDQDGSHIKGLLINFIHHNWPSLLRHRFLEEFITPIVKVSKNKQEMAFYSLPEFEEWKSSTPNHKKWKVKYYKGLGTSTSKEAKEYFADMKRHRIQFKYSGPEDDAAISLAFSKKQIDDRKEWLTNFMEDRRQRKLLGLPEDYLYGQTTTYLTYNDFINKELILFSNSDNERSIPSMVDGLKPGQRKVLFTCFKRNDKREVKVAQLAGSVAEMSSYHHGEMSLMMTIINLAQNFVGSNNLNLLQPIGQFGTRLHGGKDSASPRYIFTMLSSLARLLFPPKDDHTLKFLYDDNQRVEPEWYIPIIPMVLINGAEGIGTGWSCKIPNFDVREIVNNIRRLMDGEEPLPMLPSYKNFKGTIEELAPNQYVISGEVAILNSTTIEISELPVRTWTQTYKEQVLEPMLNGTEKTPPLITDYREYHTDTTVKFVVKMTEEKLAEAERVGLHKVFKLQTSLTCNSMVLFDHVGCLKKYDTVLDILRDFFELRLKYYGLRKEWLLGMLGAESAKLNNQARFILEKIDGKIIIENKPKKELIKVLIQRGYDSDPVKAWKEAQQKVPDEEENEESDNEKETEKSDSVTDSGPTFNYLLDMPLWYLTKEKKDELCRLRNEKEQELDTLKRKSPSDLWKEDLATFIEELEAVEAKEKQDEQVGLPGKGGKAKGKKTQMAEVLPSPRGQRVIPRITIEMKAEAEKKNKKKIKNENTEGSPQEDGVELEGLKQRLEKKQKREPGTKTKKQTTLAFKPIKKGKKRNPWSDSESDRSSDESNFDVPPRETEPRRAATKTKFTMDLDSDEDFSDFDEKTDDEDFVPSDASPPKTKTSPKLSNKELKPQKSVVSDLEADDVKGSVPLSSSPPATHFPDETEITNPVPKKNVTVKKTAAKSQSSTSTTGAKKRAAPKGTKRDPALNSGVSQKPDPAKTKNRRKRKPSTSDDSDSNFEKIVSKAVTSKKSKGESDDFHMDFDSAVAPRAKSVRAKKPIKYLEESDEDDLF

In the assay with T47D, `COc1cc([C@@H]2c3cc4c(cc3[C@@H](O[C@@H]3O[C@@H]5CO[C@@H](C)O[C@H]5[C@H](O)[C@H]3O)[C@H]3COC(=O)[C@H]23)OCO4)cc(OC)c1O` [ETOPOSIDE] returned an IC50 of 0.7 µM.

Turning to `Oc1ccccc1-c1cc(-c2cccs2)c2c(n1)-c1ccccc1C2`, the inhibition in assay [1] amounted to 51.1%; in assay [2], 0%; in assay [3], 31.5%; in assay [4], 21.9%. Moreover, the IC50 in the assay on HCT-15, in the assay with T47D, in the assay with DU-145 and in the assay on HeLa was over 50 µM each time.

Consider `Oc1cccc(-c2cc(-c3ccccn3)c3c(n2)-c2ccccc2C3)c1`, for which the inhibition in assay [1] was 5.9%; in assay [3], 48.5%; in assay [4] it was 19.7%. Moreover, the concentration for half-maximal inhibition (IC50) in the assay on HCT-15 is over 50 µM; with T47D, over 50 µM; with DU-145, over 50 µM; in the assay with HeLa, 3.09 µM.

On to `Oc1ccccc1-c1cc(-c2ccsc2)c2c(n1)-c1ccccc1C2`, for which the inhibition in assay [1] turned out to be 87.8%; in assay [2] it was 0%; in assay [3] it was 46.8%; in assay [4] it was 23.2%. Further, the IC50 was over 50 µM in the assay on HCT-15, over 50 µM in the assay on T47D, 36.5 µM in the assay with DU-145 and over 50 µM in the assay on HeLa.

With `c1ccc(-c2cc(-c3ccoc3)c3c(n2)-c2ccccc2C3)cc1`, the inhibition in assay [1] worked out at 0%; in assay [3] it was 19.6%; in assay [4], 15.1%. Also, the IC50 in the assay on HCT-15 turned out to be 1.52 µM; in the assay on T47D it was 35.3 µM; in the assay on DU-145, 46.5 µM; with HeLa, 23.8 µM.

As for `CC[C@@]1(O)C(=O)OCc2c1cc1n(c2=O)Cc2cc3ccccc3nc2-1` [CAMPTOTHECIN], the IC50 in the assay with HCT-15 stood at 0.52 µM; with T47D, 0.31 µM; in the assay on HeLa, 0.41 µM.

`Oc1cccc(-c2cc(-c3cccs3)c3c(n2)-c2ccccc2C3)c1`: the inhibition in assay [1] was 55.6%; in assay [2] it was 0%; in assay [3], 72.2%; in assay [4], 32%. Besides, the IC50 with HCT-15 was 2.32 µM; in the assay on T47D, 4.07 µM; with DU-145 it was 4.38 µM; with HeLa it was 1.47 µM.

In the case of `Oc1cccc(-c2cc(-c3ccco3)c3c(n2)-c2ccccc2C3)c1`, the inhibition in assay [1] is 59.7%; in assay [2], 5.5%; in assay [3] it was 78.2%; in assay [4], 44.5%. Further, the IC50 in the assay on HCT-15 came to 1.59 µM; in the assay on T47D, 6.74 µM; in the assay with DU-145 it was 4.38 µM; in the assay on HeLa, 3.66 µM.

In the case of `Oc1ccccc1-c1cc(-c2ccoc2)c2c(n1)-c1ccccc1C2`, the inhibition stood at 50.6% in assay [1], 0.5% in assay [2], 51.7% in assay [3] and 39.2% in assay [4]. Besides, the IC50 with HCT-15, with T47D, with DU-145 and in the assay with HeLa was over 50 µM each time.

For the molecule `Oc1ccccc1-c1cc(-c2ccco2)c2c(n1)-c1ccccc1C2`, the inhibition is 58.3% in assay [1], 2.4% in assay [2] and 11.7% in assay [3]. The IC50 in the assay with HCT-15, with T47D, with DU-145 and in the assay with HeLa was over 50 µM in each case.

In the case of `Oc1ccccc1-c1cc(-c2cccnc2)c2c(n1)-c1ccccc1C2`, the inhibition in assay [1] amounted to 70.9%; in assay [2], 3.8%; in assay [3] it was 3.5%. Besides, the IC50 in the assay with HCT-15, with T47D, in the assay with DU-145 and with HeLa was over 50 µM throughout.

In the case of `Oc1ccc(-c2cc(-c3cccnc3)c3c(n2)-c2ccccc2C3)cc1`, the values for the inhibition in assay [1], in assay [2] and in assay [3] were 59.7%, 2.4% and 28.3%, respectively. The IC50 in the assay on HCT-15, in the assay with T47D, in the assay on DU-145 and in the assay on HeLa was over 50 µM throughout.

Consider `Oc1ccc(-c2cc(-c3ccncc3)c3c(n2)-c2ccccc2C3)cc1`, for which the inhibition came to 72.4% in assay [1], 0.7% in assay [2] and 27.1% in assay [3]. In addition, the concentration for half-maximal inhibition (IC50) in the assay with HCT-15, in the assay on T47D, in the assay with DU-145 and in the assay with HeLa was over 50 µM in each case.

As to `Oc1ccccc1-c1cc(-c2ccncc2)c2c(n1)-c1ccccc1C2`, the inhibition was 68.7% in assay [1], 2.3% in assay [2] and 5.1% in assay [3]. Besides, the IC50 with HCT-15 is over 50 µM; in the assay with T47D, over 50 µM; with DU-145, 39.6 µM; in the assay with HeLa it was over 50 µM.

As to `Oc1cccc(-c2cc(-c3ccncc3)c3c(n2)-c2ccccc2C3)c1`, the inhibition in assay [1] is 49.8%; in assay [2] it was 1.5%; in assay [3] it was 8.4%. For the same molecule, the half-maximal inhibitory concentration (IC50) in the assay on HCT-15, in the assay with T47D, with DU-145 and with HeLa was over 50 µM throughout.

As for `c1ccc(-c2cc(-c3ccccn3)c3c(n2)-c2ccccc2C3)cc1`, the inhibition in assay [1] is 3.6%; in assay [3], 16.4%. The half-maximal inhibitory concentration (IC50) in the assay with HCT-15 is over 50 µM; with T47D, 44.5 µM; in the assay with DU-145, 13.2 µM; in the assay with HeLa, 18.7 µM.

For the molecule `c1ccc(-c2cc(-c3ccsc3)c3c(n2)-c2ccccc2C3)cc1`, the inhibition in assay [1] came out at 3.4%; in assay [3] it was 16.7%. Also, the IC50 with HCT-15 was 31.4 µM; in the assay with T47D, over 50 µM; in the assay on DU-145, 1.62 µM; with HeLa, 29.8 µM.

For the molecule `c1ccc(-c2cc(-c3cccnc3)c3c(n2)-c2ccccc2C3)cc1`, the inhibition in assay [1] came out at 4.1%. The 50% inhibitory concentration (IC50) with HCT-15, in the assay with T47D, in the assay on DU-145 and in the assay with HeLa was over 50 µM throughout.

`c1ccc(-c2cc(-c3cccs3)c3c(n2)-c2ccccc2C3)cc1`: the inhibition in assay [1] was 3.7%; in assay [3] it was 16.8%. Moreover, the half-maximal inhibitory concentration (IC50) in the assay on HCT-15 was over 50 µM; with T47D it was 26.7 µM; with DU-145 it was 9.34 µM; with HeLa, 30.8 µM.

In turn, `COc1cccc2c1C(=O)c1c(O)c3c(c(O)c1C2=O)C[C@@](O)(C(=O)CO)C[C@@H]3O[C@H]1C[C@H](N)[C@H](O)[C@H](C)O1` [DOXORUBICIN HYDROCHLORIDE] had an IC50 in the assay on DU-145 of 1.02 µM.

Take `Oc1ccc(-c2cc(-c3ccccn3)c3c(n2)-c2ccccc2C3)cc1`: the inhibition in assay [1] is 61.2%; in assay [2], 4.7%; in assay [3], 18.2%. Further, the IC50 with HCT-15, with T47D, in the assay with DU-145 and with HeLa was over 50 µM in each case.

Consider `c1ccc(-c2cc(-c3ccncc3)c3c(n2)-c2ccccc2C3)cc1`, for which the inhibition in assay [1] came out at 3.3%. Besides, the IC50 in the assay on HCT-15, in the assay on T47D, in the assay with DU-145 and with HeLa was over 50 µM in each case.

On to `Oc1ccccc1-c1cc(-c2ccccn2)c2c(n1)-c1ccccc1C2`, for which the inhibition in assay [1] turned out to be 52.8%; in assay [2], 4.9%; in assay [3], 9.1%. Moreover, the IC50 in the assay with HCT-15, in the assay with T47D, in the assay on DU-145 and with HeLa was over 50 µM throughout.
